Assay results published in ChEMBL document CHEMBL3414431, “Synthesis, biological evaluation and molecular docking of some substituted pyrazolines and isoxazolines as potential antimicrobial agents” (2015).
In brackets after ≈: the same amount, converted by molar mass.

Key:
[1] = tested on: Candida albicans; experiment: Antimicrobial activity against Candida albicans ATCC 12031 assessed as diameter of zone of inhibition at 2 mg/ml after 24 hrs by agar well diffusion method; format: functional; settings: ATCC 12031, 24 h, read-out: DIZ
Procedure, shortened: (§1)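 Agar well diffusion. Fungi were grown on Sabouraud dextrose agar and bacteria on nutrient agar (peptone, beef extract, NaCl, agar), with the inoculum spread over the medium. Wells were bored and filled with test drug at 2.0 mg/ml in DMSO. Plates sat 1 h at room temperature for diffusion, then 37 °C for 24 h. Inhibition zone diameter (mm, including well) is reported as mean ± SEM.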

[2] = tested on: Aspergillus fumigatus; experiment: Antimicrobial activity against Aspergillus fumigatus ATCC 1022 assessed as diameter of zone of inhibition at 2 mg/ml after 24 hrs by agar well diffusion method; format: functional; settings: ATCC 1022, 24 h, read-out: DIZ; procedure, shortened: as §1
[3] = tested on: Aspergillus versicolor; experiment: Antimicrobial activity against Aspergillus versicolor ATCC 10072 assessed as diameter of zone of inhibition at 2 mg/ml after 24 hrs by agar well diffusion method; format: functional; settings: ATCC 10072, 24 h, read-out: DIZ; procedure, shortened: as §1
[4] = tested on: Aspergillus flavus; experiment: Antimicrobial activity against Aspergillus flavus ATCC 9643 assessed as diameter of zone of inhibition at 2 mg/ml after 24 hrs by agar well diffusion method; format: functional; settings: ATCC 9643, 24 h, read-out: DIZ; procedure, shortened: as §1
[5] = tested on: Staphylococcus aureus; experiment: Antimicrobial activity against Staphylococcus aureus ATCC 25923 assessed as diameter of zone of inhibition at 2 mg/ml after 24 hrs by agar well diffusion method; format: functional; settings: ATCC 25923, 24 h, read-out: DIZ; procedure, shortened: as §1
[6] = tested on: Escherichia coli; experiment: Antimicrobial activity against Escherichia coli ATCC 25922 assessed as diameter of zone of inhibition at 2 mg/ml after 24 hrs by agar well diffusion method; format: functional; settings: ATCC 25922, 24 h, read-out: DIZ; procedure, shortened: as §1
[7] = tested on: Candida albicans; experiment: Antimicrobial activity against Candida albicans ATCC 12031 after 48 hrs by two-fold serial dilution method; format: functional; settings: ATCC 12031, 48 h
Procedure, shortened: (§2)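 Two-fold serial broth dilution of compounds, 100 down to 3.125 (six levels). Each was inoculated with fungal suspension at 10^6 CFU/mL in suitable broth and incubated at 37 °C for 48 h. Growth was judged by turbidity to assign the minimum inhibitory concentration.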

[8] = tested on: Aspergillus fumigatus; experiment: Antimicrobial activity against Aspergillus fumigatus ATCC 1022 after 48 hrs by two-fold serial dilution method; format: functional; settings: ATCC 1022, 48 h; procedure, shortened: as §2
[9] = tested on: Aspergillus versicolor; experiment: Antimicrobial activity against Aspergillus versicolor ATCC 10072 after 48 hrs by two-fold serial dilution method; format: functional; settings: ATCC 10072, 48 h; procedure, shortened: as §2
[10] = tested on: Aspergillus flavus; experiment: Antimicrobial activity against Aspergillus flavus ATCC 9643 after 48 hrs by two-fold serial dilution method; format: functional; settings: ATCC 9643, 48 h; procedure, shortened: as §2
[11] = tested on: Staphylococcus aureus; experiment: microbe, parasite or virus in culture; settings: ATCC 25923, 24 h, read-out: DIZ
[12] = tested on: Candida albicans; experiment: Antimicrobial activity against Candida albicans ATCC 12031 assessed as diameter of zone of inhibition at 20 microg/disc after 24 hrs by agar well diffusion method; format: functional; settings: ATCC 12031, 24 h, read-out: DIZ
Procedure, shortened: (§3)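 Fungal inoculum spread on Sabouraud dextrose agar. 6 mm wells bored and filled with test drug at 2.0 mg/ml in DMSO (stock-as-added). Plates held 1 h at room temperature for diffusion, then incubated at 37 °C for 24 h. Inhibition zone diameter measured in mm, including well diameter. Reported as mean ± SEM.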

[13] = tested on: Aspergillus fumigatus; experiment: Antimicrobial activity against Aspergillus fumigatus ATCC 1022 assessed as diameter of zone of inhibition at 20 microg/disc after 24 hrs by agar well diffusion method; format: functional; settings: ATCC 1022, 24 h, read-out: DIZ; procedure, shortened: as §3
[14] = tested on: Aspergillus versicolor; experiment: Antimicrobial activity against Aspergillus versicolor ATCC 10072 assessed as diameter of zone of inhibition at 20 microg/disc after 24 hrs by agar well diffusion method; format: functional; settings: ATCC 10072, 24 h, read-out: DIZ; procedure, shortened: as §3
[15] = tested on: Aspergillus flavus; experiment: Antimicrobial activity against Aspergillus flavus ATCC 9643 assessed as diameter of zone of inhibition at 20 microg/disc after 24 hrs by agar well diffusion method; format: functional; settings: ATCC 9643, 24 h, read-out: DIZ; procedure, shortened: as §3

Row | SMILES | zone of inhibition at 2000 µg/mL [1] [mm] | zone of inhibition at 2000 µg/mL [2] [mm] | zone of inhibition at 2000 µg/mL [3] [mm] | zone of inhibition at 2000 µg/mL [4] [mm] | zone of inhibition at 2000 µg/mL [5] [mm] | zone of inhibition at 2000 µg/mL [6] [mm] | MIC [7] [µg/mL] | MIC [8] [µg/mL] | MIC [9] [µg/mL] | MIC [10] [µg/mL] | zone of inhibition at 25 µg/disc [11] [mm] | zone of inhibition at 20 µg/disc [12] [mm] | zone of inhibition at 20 µg/disc [13] [mm] | zone of inhibition at 20 µg/disc [14] [mm] | zone of inhibition at 20 µg/disc [15] [mm]
1 | Cc1cc(O)c(C2=NOC(c3ccc(Cl)cc3)C2)c(C)c1Cl (centres undefined) | 22 | 20 | 21 | 20 | 12 | 7 | 12.5 (≈ 37.2 µM) | 6.25 (≈ 18.6 µM) | 12.5 (≈ 37.2 µM) | 12.5 (≈ 37.2 µM) | – | – | – | – | –
2 | Cc1cc(O)c(C2=NOC(c3ccccc3Cl)C2)c(C)c1Cl (centres undefined) | 23 | 21 | 20 | 20 | 11 | 8 | 12.5 (≈ 37.2 µM) | 6.25 (≈ 18.6 µM) | 12.5 (≈ 37.2 µM) | 12.5 (≈ 37.2 µM) | – | – | – | – | –
3 | COc1ccc(C2CC(c3c(O)cc(C)c(Cl)c3C)=NO2)cc1OC (centres undefined) | 21 | 15 | 14 | 15 | 10 | 9 | 12.5 (≈ 34.5 µM) | 6.25 (≈ 17.3 µM) | 12.5 (≈ 34.5 µM) | 12.5 (≈ 34.5 µM) | – | – | – | – | –
4 | COc1cc(C)c(Cl)c(C)c1C(=O)C1=NNCC1c1ccccc1 (centres undefined) | 19 | 20 | 19 | 21 | 10 | 8 | 25 (≈ 72.9 µM) | 6.25 (≈ 18.2 µM) | 12.5 (≈ 36.5 µM) | 6.25 (≈ 18.2 µM) | – | – | – | – | –
5 | COc1ccccc1C1CNN=C1C(=O)c1c(OC)cc(C)c(Cl)c1C (centres undefined) | 21 | 18 | 20 | 19 | 9 | 8 | 12.5 (≈ 33.5 µM) | 12.5 (≈ 33.5 µM) | 12.5 (≈ 33.5 µM) | 6.25 (≈ 16.8 µM) | – | – | – | – | –
6 | COc1cc(C)c(Cl)c(C)c1C(=O)C1=NNCC1c1ccccc1[N+](=O)[O-] (centres undefined) | 20 | 20 | 19 | 19 | 10 | 9 | 25 (≈ 64.5 µM) | 12.5 (≈ 32.2 µM) | 12.5 (≈ 32.2 µM) | 12.5 (≈ 32.2 µM) | – | – | – | – | –
7 | O=C(O)c1cn(C2CC2)c2cc(N3CCNCC3)c(F)cc2c1=O [CIPROFLOXACIN] | – | – | – | – | – | – | – | – | – | – | 24 | – | – | – | –
8 | OC(Cn1cncn1)(Cn1cncn1)c1ccc(F)cc1F [FLUCONAZOLE] | – | – | – | – | – | – | 12.5 (≈ 40.8 µM) | 12.5 (≈ 40.8 µM) | 3.12 (≈ 10.2 µM) | 12.5 (≈ 40.8 µM) | – | 21 | 22 | 21 | 21
